Laboratory results: ChEMBL document CHEMBL1148403, “Platinum(IV) complex with adamantylamine as nonleaving amine group: synthesis, characterization, and in vitro antitumor activity against a panel of cisplatin-resistant cancer cell lines” (J Med Chem, 2004)

Columns and labels:
A2780 [1] = test: Cytotoxicity against ovarian carcinoma A2780/cis90 tumor cell lines; type: functional, cell-based, Homo sapiens
A-427 = test: Cytotoxicity against lung carcinoma A427 tumor cell lines; type: functional, cell-based, Homo sapiens
A2780 [2] = test: Cytotoxicity against ovarian carcinoma A2780 tumor cell lines; type: functional, cell-based, Homo sapiens
Summary of the method: (§1)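 Cisplatin-sensitive A2780 cells and the A2780/cis resistant subline were exposed continuously for graded times (24, 48 and 72 h). IC50 was determined at each exposure time. The resistant subline had been derived by gradual cisplatin treatment.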

B16 = test: Cytotoxicity against mouse melanoma B16 tumor cell lines; type: functional, cell-based
COR-L23 = test: Cytotoxicity against lung carcinoma COR-L23/CTR tumor cell lines; type: functional, cell-based, Homo sapiens
HCT-116 = test: Cytotoxicity against colon cancer HCT116 tumor cell lines; type: functional, cell-based, Homo sapiens
HT-29 [3] = test: Cytotoxicity against colon cancer HT-29 tumor cell lines; type: functional, cell-based, Homo sapiens
HBL-100 = test: Cytotoxicity against breast carcinoma HBL100 tumor cell lines; type: functional, cell-based, Homo sapiens
HT-29 [4] = test: Cytotoxicity against colon cancer HT29N tumor cell lines; type: functional, cell-based, Homo sapiens
K562 = test: Cytotoxicity against chronic myelogenous leukemia K562 tumor cell lines; type: functional, cell-based, Homo sapiens
KG-1 = test: Cytotoxicity against chronic myelogenous leukemia KG-1 tumor cell lines; type: functional, cell-based, Homo sapiens
ML-2 = test: Cytotoxicity against acute myelogenous leukemia ML-2 tumor cell lines; type: functional, cell-based, Homo sapiens
MCF7 = test: Cytotoxicity against breast carcinoma MCF-7 tumor cell lines; type: functional, cell-based, Homo sapiens
A2780 [5] = test: Cytotoxicity against ovarian carcinoma A2780/cis tumor cell lines; type: functional, cell-based, Homo sapiens; summary of the method: as §1

## CISPLATIN
A2780 [1]
  IC50: > 80 µM
A-427
  IC50: 63 µM
A2780 [2]
  IC50: 4 µM
B16
  IC50: > 80 µM
COR-L23
  IC50: > 80 µM
HCT-116
  IC50: > 80 µM
HT-29 [3]
  IC50: 50 µM
HBL-100
  IC50: 63 µM
HT-29 [4]
  IC50: > 80 µM
K562
  IC50: > 80 µM
KG-1
  IC50: 48 µM
ML-2
  IC50: > 80 µM
MCF7
  IC50: 71 µM
A2780 [5]
  IC50: 40 µM
